Results as given in ChEMBL document CHEMBL3271940, “Monoquaternary neuromuscular blocking agents based on 1-tetralone and 1-indanone” (J Med Chem, 1976).

How the values were obtained:
[1] = species on record: Felis catus; experiment: Neuromuscular blocking activity in cat assessed as blockade of tibialis muscle twitches; type: functional
In short: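 The reported value is the dose that produced 50% blockade of muscle twitches, given ± standard error together with the number of determinations.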

[2] = species on record: Felis catus; experiment: Neuromuscular blocking activity in cat assessed as time duration of action of blockade of tibialis muscle twitches at ED50; type: functional
[3] = Dissociation constant, pKa of the compound in water; type: physicochemical

pKa [3] | Compound | ED50 [1] | Time [2]
– | C[N+](C)(C)c1cccc2c1CCC/C2=N\N.Cc1ccc(S(=O)(=O)[O-])cc1 | > 10 µmol/kg | –
– | C[N+](C)(C)c1cccc2c1CC/C2=N\N.[I-] | > 10 µmol/kg | –
– | C[N+](C)(C)c1ccc2c(c1)/C(=N/N)CCC2.[I-] | > 10 µmol/kg | –
– | CN(C)/N=C1\CCCc2cc([N+](C)(C)C)ccc21.[I-] | > 10 µmol/kg | –
– | C[N+](C)(C)CCOC(=O)CCC(=O)OCC[N+](C)(C)C.[Cl-].[Cl-] [SUCCINYLCHOLINE CHLORIDE] | 0.1 µmol/kg | 4.4 min
– | C[N+](C)(C)c1ccc2c(c1)CC/C2=N\N.[I-] | 0.44 µmol/kg | 10 min
– | C[N+](C)(C)c1ccc2c(c1)/C(=N/N)CC2.[I-] | 3.98 µmol/kg | 17.1 min
2.5 | C[N+](C)(C)c1ccc2c(c1)CCC/C2=N\N.[I-] | 0.16 µmol/kg | 5.2 min
